According to ChEMBL document CHEMBL1123788, “Synthesis and antitumor activity of tropolone derivatives. 5” (J Med Chem, 1987):
Values after ≈ are worked out from the molar mass of the structure shown. Active and inactive are the calls of the source. The calls are words filed in the database; no cut-off is given here.

Assays:
[1] = In vitro inhibition of KB cell growth; assay type: functional, cell-based; settings: Homo sapiens
[2] = system: P388; assay: In vivo antitumor activity against leukemia P388 in mice at 2.5 mg/kg dosage administered intraperitoneally once a day for 1 and 5 days; assay type: functional, Mus musculus; settings: route intraperitoneal
Method in brief: (§1)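 Mice bearing P388 leukemia were given the compound intraperitoneally once daily for 1 and 5 days, at doses of 0.6 to 400 mg/kg; single-dose screens were run at 400 mg/kg. Antitumor activity is reported as T/C, %.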

[3] = system: P388; assay: In vivo antitumor activity against leukemia P388 in mice at 5 mg/kg dosage administered intraperitoneally once a day for 1 and 5 days; assay type: functional, Mus musculus; settings: route intraperitoneal; method in brief: as §1
[4] = system: P388; assay: In vivo antitumor activity against leukemia P388 in mice at 0.6 mg/kg dosage administered intraperitoneally once a day for 1 and 5 days; assay type: functional, Mus musculus; settings: route intraperitoneal; method in brief: as §1
[5] = system: P388; assay: In vivo antitumor activity against leukemia P388 in mice at 400 mg/kg dosage administered intraperitoneally once a day for 1 and 5 days; compound is inactive; assay type: functional, organism-based; parameters: dose 400 mg/kg; settings: Mus musculus; method in brief: as §1
[6] = system: P388; assay: In vivo antitumor activity against leukemia P388 in mice at 200 mg/kg dosage administered intraperitoneally once a day for 1 and 5 days; assay type: functional, Mus musculus; settings: route intraperitoneal; method in brief: as §1
[7] = system: P388; assay: In vivo antitumor activity against leukemia P388 in mice at 100 mg/kg dosage administered intraperitoneally once a day for 1 and 5 days; assay type: functional, Mus musculus; settings: route intraperitoneal; method in brief: as §1
[8] = system: P388; assay: In vivo antitumor activity against leukemia P388 in mice at 400 mg/kg dosage administered intraperitoneally once a day for 1 and 5 days; assay type: functional, Mus musculus; settings: route intraperitoneal; method in brief: as §1
[9] = system: P388; assay: In vivo antitumor activity against leukemia P388 in mice at 50 mg/kg dosage administered intraperitoneally once a day for 1 and 5 days; assay type: functional, Mus musculus; settings: route intraperitoneal; method in brief: as §1

Row | SMILES | IC50 [1] [µg/mL] | T/C [5] | further results
1 | COc1ccc(C(c2ccc(C(C)C)cc(=O)c2O)c2ccc(C(C)C)cc(=O)c2O)cc1 | 0.5 (≈ 1.12 µM) |  | T/C [2]: 134%; T/C [3]: 173%; T/C [4]: 127%
2 | COc1ccc(C(c2ccc(C(C)C)cc(=O)c2OC)c2ccc(C(C)C)cc(OC)c2=O)cc1 (centres undefined) | 5.4 (≈ 11.4 µM) | inactive | 
3 | COc1ccc(C(c2ccc(C(C)C)cc(S)c2=O)c2ccc(C(C)C)cc(S)c2=O)cc1 | 5.3 (≈ 11.1 µM) | inactive | 
4 | C/N=c1\cc(C(C)C)ccc(C(c2ccc(OC)cc2)c2ccc(C(C)C)cc(NC)c2=O)c1O (centres undefined) | 100 (≈ 212 µM) | inactive | 
5 | CNc1cc(C(C)C)ccc(C(c2ccc(OC)cc2)c2ccc(C(C)C)cc(=O)c2O)c1=O (centres undefined) | 50 (≈ 109 µM) | inactive | 
6 | COc1ccc(C(c2ccc(C(C)C)cc(OC)c2=O)c2ccc(C(C)C)cc(OC)c2=O)cc1 | 23.5 (≈ 49.5 µM) | inactive | 
7 | COc1ccc(C(c2ccc(C(C)C)cc(=O)c2O)c2ccc(C(C)C)cc(OC)c2=O)cc1 (centres undefined) | 1.7 (≈ 3.69 µM) |  | T/C [6]: 148%; T/C [7]: 133%; T/C [8]: 60%
8 | COc1ccc(C(c2ccc(C(C)C)cc(=O)c2OC)c2ccc(C(C)C)cc(=O)c2OC)cc1 |  | inactive | 
9 | CCOC(c1ccc(OC)cc1)c1ccc(C(C)C)cc(=O)c1O (centres undefined) | 0.5 (≈ 1.52 µM) |  | T/C [6]: 128%; T/C [9]: 119%; T/C [7]: 140%; T/C [8]: 140%
